Two molecules from ChEMBL document CHEMBL4834403, “Design and Synthesis of Novel Epigenetic Inhibitors Targeting Histone Deacetylases, DNA Methyltransferase 1, and Lysine Methyltransferase G9a with In Vivo Efficacy in Multiple Myeloma” (J Med Chem, 2021) can be followed below.

Data set [1] in a line: Stability of the compound in human pooled hepatocytes assessed as parent compound remaining incubated for 60 mins. The class given is ADME, cell-based, Hepatocyte. To be noted: read-out: Stabilty.
Data set [2] can be described thus: Intrinsic clearance in human pooled hepatocytes. The conditions noted are these: read-out: CLH. The class given is ADME, cell-based, Hepatocyte.
The nature of data set [3]: Intrinsic clearance in mouse pooled hepatocytes. To be noted: read-out: CLH. The class given is ADME, cell-based, Hepatocyte.
For data set [4], the target named is T1, Histone-lysine N-methyltransferase EHMT2 (Homo sapiens) (UniProt Q96KQ7).
T1 sequence (whole entry): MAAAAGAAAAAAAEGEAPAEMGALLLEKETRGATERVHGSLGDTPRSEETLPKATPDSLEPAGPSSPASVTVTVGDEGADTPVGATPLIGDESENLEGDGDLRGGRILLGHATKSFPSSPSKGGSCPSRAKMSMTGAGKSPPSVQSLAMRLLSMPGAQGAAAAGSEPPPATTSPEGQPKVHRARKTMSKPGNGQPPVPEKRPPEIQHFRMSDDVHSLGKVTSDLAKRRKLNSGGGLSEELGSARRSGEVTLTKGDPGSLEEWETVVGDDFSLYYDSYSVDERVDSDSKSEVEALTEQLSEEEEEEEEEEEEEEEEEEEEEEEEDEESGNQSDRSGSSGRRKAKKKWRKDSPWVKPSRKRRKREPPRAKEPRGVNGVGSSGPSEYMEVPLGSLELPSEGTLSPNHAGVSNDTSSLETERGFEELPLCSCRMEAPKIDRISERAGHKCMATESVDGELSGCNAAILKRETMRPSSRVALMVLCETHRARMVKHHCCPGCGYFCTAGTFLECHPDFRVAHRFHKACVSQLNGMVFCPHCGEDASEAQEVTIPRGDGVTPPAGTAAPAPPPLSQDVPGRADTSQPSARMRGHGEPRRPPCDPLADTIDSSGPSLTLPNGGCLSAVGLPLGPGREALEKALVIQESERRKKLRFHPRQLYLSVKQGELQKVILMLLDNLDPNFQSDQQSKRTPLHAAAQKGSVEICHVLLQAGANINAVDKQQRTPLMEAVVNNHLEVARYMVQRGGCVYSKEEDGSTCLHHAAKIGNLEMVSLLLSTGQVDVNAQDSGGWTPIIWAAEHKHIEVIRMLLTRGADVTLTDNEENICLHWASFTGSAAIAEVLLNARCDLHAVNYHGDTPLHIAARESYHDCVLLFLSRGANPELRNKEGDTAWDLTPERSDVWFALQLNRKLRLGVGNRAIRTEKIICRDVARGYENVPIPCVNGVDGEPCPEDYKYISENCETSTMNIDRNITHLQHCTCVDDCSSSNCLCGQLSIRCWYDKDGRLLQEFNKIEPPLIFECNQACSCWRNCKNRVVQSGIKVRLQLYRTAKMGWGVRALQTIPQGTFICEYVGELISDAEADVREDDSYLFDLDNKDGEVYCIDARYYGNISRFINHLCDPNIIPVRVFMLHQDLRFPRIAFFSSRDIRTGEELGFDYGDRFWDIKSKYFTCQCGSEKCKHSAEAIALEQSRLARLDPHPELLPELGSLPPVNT
In words: Inhibition of G9A in human MM1.S cells assessed as decrease in H3K9Me2 levels up to 1000 nM after 48 hrs by Western blot analysis. The class given is cell-based. To be noted: dose nM <=1000, time 48.0 hrs. The method in brief: (§1)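 MM1.S cells exposed 48 h across a concentration range. Global H3K9Ac and H3K9me2 read by Western blot; run in duplicate.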
A general note: Immunoblotting shows a protein as a band on a membrane.

The nature of data set [5]: Apparent volume of distribution during terminal phase in BALB/c RAG2-/- gammaC-/- mouse at 10 mg/kg, ip using 80% saline 10% Tween20 and 10% DMSO formulation measured up to 24 hrs by UPLC-triple quadrupole MS analysis. The class given is ADME, organism-based. The conditions noted are these: in vivo, read-out: Vz/F.
Data set [6] concerns the target CYP3A4 (Homo sapiens, UniProt P08684). In words: Inhibition of CYP3A4 in human liver microsomes at 10 uM incubated for 10 mins in presence of NADPH by LC-MS/MS analysis relative to control. The class given is ADME. In general terms: Liver microsomes are vesicles of endoplasmic reticulum, rich in cytochrome P450 enzymes.
Data set [7] is described as follows: AUC (0 to 24 hrs) in BALB/c RAG2-/- gammaC-/- mouse at 10 mg/kg, ip using 80% saline 10% Tween20 and 10% DMSO formulation measured up to 24 hrs by UPLC-triple quadrupole MS analysis. Set-up: route intraperitoneal, dose 10 mg/kg, time <=24. The conditions noted are these: in vivo. The class given is ADME, organism-based.
Data set [8] is described as follows: Stability of the compound in mouse pooled hepatocytes assessed as parent compound remaining incubated for 60 mins. The class given is ADME, cell-based, Hepatocyte. To be noted: read-out: Stabilty.
Data set [9] in a line: Apparent volume of distribution during terminal phase in BALB/c RAG2-/- gammaC-/- mouse at 10 mg/kg, ip measured up to 24 hrs by UPLC-triple quadrupole MS analysis. The class given is ADME, organism-based. The conditions noted are these: in vivo, read-out: Vz/F.
In data set [10] the test system is MM1.S. In words: Antitumor activity against human MM1.S cells xenografted in BALB/c RAG2-/- gammaC-/- mouse assessed as reduction in tumor volume at 10 mg/kg, ip administered for 5 consecutive days followed by 2 days rest and measured after 35 days (reference value: 3836 +/- 1696 mm3). The class given is functional. To be noted: time 35 day.
The nature of data set [11]: Half life in BALB/c RAG2-/- gammaC-/- mouse at 10 mg/kg, ip using 80% saline 10% Tween20 and 10% DMSO formulation measured up to 24 hrs by UPLC-triple quadrupole MS analysis. The class given is ADME, organism-based. To be noted: in vivo.
Data set [12] addresses T1, Histone-lysine N-methyltransferase EHMT2 (Homo sapiens). In words: Inhibition of G9A in human MM1.S cells assessed as decrease in H3K9Me2 levels > 1 uM after 48 hrs by Western blot analysis. The class given is cell-based. To be noted: dose microM >1, time 48.0 hrs. The method in brief:
as §1

Data set [13] concerns the target Histone deacetylase (Homo sapiens) (UniProt Q13547+O15379+Q9UBN7+Q92769+Q9UQL6+Q8WUI4+Q9BY41+Q96DB2+P56524+Q9UKV0+Q969S8). In words: Inhibition of HDAC in human MM1.S cells assessed as increase in H3K9Ac at > 1 uM after 48 hrs by Western blot analysis. The class given is cell-based. To be noted: dose microM >1, time 48.0 hrs. The method in brief:
as §1

Data set [14] in a line: Toxicity in mouse assessed as mouse death at 10 mg/kg, ip after 10 mins. The class given is organism-based. The conditions noted are these: in vivo. The method in brief: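 Observation made during a preliminary pharmacokinetic study with i.p. dosing, n = 5 mice per dose level, with blood extraction after administration.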

Activity calls are given as the source filed them. No cut-off for these calls is given here.

Sequence of CYP3A4 (P08684 whole entry): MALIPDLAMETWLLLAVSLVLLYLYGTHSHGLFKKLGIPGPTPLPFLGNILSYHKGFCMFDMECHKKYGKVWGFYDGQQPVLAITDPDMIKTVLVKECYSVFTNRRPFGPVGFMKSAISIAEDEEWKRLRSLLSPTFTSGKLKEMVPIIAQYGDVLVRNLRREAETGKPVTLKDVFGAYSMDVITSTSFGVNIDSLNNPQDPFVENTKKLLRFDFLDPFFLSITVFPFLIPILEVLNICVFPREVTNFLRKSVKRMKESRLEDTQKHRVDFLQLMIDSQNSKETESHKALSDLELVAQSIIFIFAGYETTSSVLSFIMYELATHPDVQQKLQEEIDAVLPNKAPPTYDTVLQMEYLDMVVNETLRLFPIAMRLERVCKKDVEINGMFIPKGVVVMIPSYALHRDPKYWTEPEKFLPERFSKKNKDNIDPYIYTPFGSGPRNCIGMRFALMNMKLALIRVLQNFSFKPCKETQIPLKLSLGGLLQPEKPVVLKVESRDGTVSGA

By inhibition is commonly meant the share of the control response that was lost under treatment. Usually AUC(0-t) stands for exposure summed from dosing to a finite time, without extrapolation to infinity. A lower AUC(0-t) goes with low exposure. As a reminder, the half-life is how long it takes for the measured level to halve. `COc1cc2nc(-c3ccc(C)o3)cc(NCC3CCN(c4ncc(C(=O)NO)cn4)CC3)c2cc1OC`: the remaining at 1 h in [1] is 50.8%; in data set [8], 14.3%. In addition, the CLint scaled in [2] was found to be 54.2 mL/min/kg; in data set [3] it was 411 mL/min/kg. In addition, the inhibition entry in [4] is “inactive”. In addition, the Vd/F in data set [5] stood at 6.56 L; in data set [9], 4.6 L. Also, in [6], the inhibition at 10 min, 10 µM is 50.8%. In data set [7], the AUC(0-t) came to 0.916 µM·h. Moreover, the Activity in [10] was 1788 mm3. Further, in data set [11], the half-life was 8.46 h.
For the molecule `COc1cc2c(NCC3CCN(c4ncc(C(=O)NO)cn4)CC3)cc(-c3ccc(C)o3)nc2cc1OCCCN1CCCC1`, the inhibition entry in [12] and in data set [13] was “Active” each time. Moreover, the Activity entry in data set [14] is “Toxic”.
